Data published in ChEMBL document CHEMBL3797146, “FimH Antagonists: Phosphate Prodrugs Improve Oral Bioavailability” (J Med Chem, 2016).

Tests used:
[1] = AUC (0 to 24 hrs) in C3H/HeN mouse urine assessed as compound 5 level at 10 mg/kg, po administered as single dose by LC-MS method; format: ADME, organism-based; parameters: time < 24 hr, dose 10 mg/kg, route oral; settings: in vivo
Method in brief: (§1)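 Single oral dose given to female C3H/HeN mice. Active principle was measured in urine over 0–24 h, and Cmax, Tmax and urine AUC0–24 were derived from the concentration profiles. The 7.7 mg/kg dose was given as a suspension. Values are means with SD for groups of three mice, or five at 7.7 mg/kg.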

[2] = Stability of the compound assessed as half life for human Caco2 cells phosphatase mediated compound hydrolysis at 62.5 uM by LC-MS method; format: ADME, cell-based; settings: Caco-2 cells
Method in brief: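 Prodrug in Dulbecco's Modified Eagle's Medium (62.5 µM) applied to the apical chamber of the Caco-2 system. Unchanged prodrug was monitored by LC-MS, and t1/2 was calculated from remaining prodrug concentration versus incubation time.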

Mus musculus [3] = assay: Tmax in C3H/HeN mouse assessed as compound 5 level at 10 mg/kg, po administered as single dose by LC-MS method; format: ADME, organism-based; settings: in vivo; method in brief: as §1
[4] = Thermodynamic solubility of the compound in 50 mM pH 6.5 phosphate buffer by LC-MS method; format: physicochemical; settings: read-out: Therm_solubility
Method in brief: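 Thermodynamic solubility determined in phosphate buffer (50 mM, pH 6.5).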

Mus musculus [5] = assay: Cmax in C3H/HeN mouse assessed as compound 5 level at 10 mg/kg, po administered as single dose by LC-MS method; format: ADME, organism-based; parameters: dose 10 mg/kg, route oral; settings: in vivo; method in brief: as §1
[6] = Drug metabolism in human Caco2 cells assessed as active parent compound level in basolateral side at 62.5 uM applied at apical compartment measured after 60 mins by LC-MS method; format: ADME, cell-based; settings: caco-2, 1 h
Method in brief: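 Caco-2 monolayer. Test article in Dulbecco's Modified Eagle's Medium at 62.5 µM was applied to the apical chamber. After 60 min, the active principle that had accumulated in the basal receiver chamber was quantified.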

[7] = Stability in simulated gastric fluid assessed as parent compound remaining in absence of pepsin after 2 hrs; format: ADME, tissue-based, Stomach; settings: simulated gastric fluid without pepsin; read-out: Stability
Method in brief: (§2)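 Compound incubated for 120 min in fasted- or fed-state simulated gastric fluid, in simulated gastric fluid, or in buffer sGF (sGF prepared without pepsin), with water as reference medium. Remaining compound is expressed as percent of the t=0 concentration, as the mean of triplicates ± SD.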

[8] = Stability in fed state simulated gastric fluid assessed as parent compound remaining in absence of pancreatin after 2 hrs; format: ADME, tissue-based, Stomach; settings: fed state simulated gastric fluid without pancreatin; read-out: Stability
[9] = Stability in fed state simulated gastric fluid assessed as parent compound remaining in absence of pepsin after 2 hrs; format: ADME, tissue-based, Stomach; settings: fed state simulated gastric fluid without pepsin; read-out: Stability; method in brief: as §2
[10] = Stability in fasted state simulated gastric fluid assessed as parent compound remaining in absence of pancreatin after 2 hrs; format: ADME, tissue-based, Stomach; settings: fasted state simulated gastric fluid without pancreatin; read-out: Stability
[11] = Stability in water assessed as parent compound remaining in absence of pancreatin after 2 hrs; format: physicochemical; settings: read-out: Stability
Mus musculus [12] = assay: Cmax in C3H/HeN mouse assessed as compound 4 level at 10 mg/kg, po administered as single dose by LC-MS method; format: ADME, organism-based; parameters: dose 10 mg/kg, route oral; settings: in vivo; method in brief: as §1
[13] = Stability in buffer simulated gastric fluid assessed as parent compound remaining in absence of pepsin after 2 hrs; settings: buffer simulated gastric fluid without pepsin
[14] = AUC (0 to 24 hrs) in C3H/HeN mouse urine assessed as compound 4 level at 10 mg/kg, po administered as single dose by LC-MS method; format: ADME, organism-based; parameters: dose 10 mg/kg, time < 24 hr, route oral; settings: in vivo; method in brief: as §1
[15] = Stability in water assessed as parent compound remaining in absence of pepsin after 2 hrs; format: physicochemical; settings: read-out: Stability; method in brief: as §2
[16] = Stability in simulated gastric fluid assessed as parent compound remaining in absence of pancreatin after 2 hrs; format: ADME, tissue-based, Stomach; settings: simulated gastric fluid without pancreatin; read-out: Stability
[17] = Stability in buffer simulated gastric fluid assessed as parent compound remaining in absence of pepsin after 2 hrs; format: ADME, tissue-based, Stomach; settings: buffer simulated gastric fluid without pepsin; read-out: Stability; method in brief: as §2
[18] = Stability in fasted state simulated gastric fluid assessed as parent compound remaining in absence of pepsin after 2 hrs; format: ADME, tissue-based, Stomach; settings: fasted state simulated gastric fluid without pepsin; read-out: Stability; method in brief: as §2
Mus musculus [19] = assay: Tmax in C3H/HeN mouse assessed as compound 4 level at 10 mg/kg, po administered as single dose by LC-MS method; format: ADME, organism-based; settings: in vivo; method in brief: as §1

| half-life at 62.5 µM [2] [min] | solubility thermodynamic [4] [µg/mL] | remaining at 2 h [7] [%] | remaining at 2 h [8] [%] | remaining at 2 h [9] [%] | remaining at 2 h [10] [%] | remaining at 2 h [11] [%] | remaining at 2 h [13] [%] | remaining at 2 h [15] [%] | remaining at 2 h [16] [%] | remaining at 2 h [17] [%] | remaining at 2 h [18] [%] | further results | SMILES |
| --- | --- | --- | --- | --- | --- | --- | --- | --- | --- | --- | --- | --- | --- |
| 11 | > 3000 | – | – | – | – | – | – | – | – | – | – | AUC [1]: 24.6 µg·h/mL; Tmax (Mus musculus [3]): 180 min; Cmax (Mus musculus [5]): 4500 ng/mL; Drug metabolism [6]: Dose-dependent effect | N.N.O=[N+]([O-])c1ccc2c(c1)CCN2c1ccc(O[C@H]2O[C@H](COCOP(=O)(O)O)[C@@H](O)[C@H](O)[C@@H]2O)cc1 |
| 12 | > 3000 | – | – | – | – | – | – | – | – | – | – | – | N.N.O=P(O)(O)O[C@@H]1[C@@H](Oc2ccc(-c3ccccc3)cc2)O[C@H](CO)[C@@H](O)[C@@H]1O |
| > 60 | > 3000 | – | – | – | – | – | – | – | – | – | – | – | N.N.O=P(O)(O)OC[C@H]1O[C@H](Oc2ccc(-c3ccccc3)cc2)[C@@H](O)[C@@H](O)[C@@H]1O |
| > 60 | 2700 | – | – | – | – | – | – | – | – | – | – | – | N.N.O=P(O)(O)O[C@H]1[C@H](O)[C@H](O)[C@@H](Oc2ccc(-c3ccccc3)cc2)O[C@@H]1CO |
| 13 | > 3000 | – | – | – | – | – | – | – | – | – | – | – | N.N.O=P(O)(O)O[C@@H]1[C@H](O)[C@@H](Oc2ccc(-c3ccccc3)cc2)O[C@H](CO)[C@H]1O |
| 43 | > 3000 | > 80 | > 80 | > 80 | > 80 | > 80 | > 80 | > 80 | > 80 | > 80 | > 80 | Cmax (Mus musculus [12]): 57000 ng/mL; AUC [14]: 226.4 µg·h/mL; Tmax (Mus musculus [19]): 26.4 min | N#Cc1ccc(-c2ccc(O[C@H]3O[C@H](CO)[C@@H](OP(=O)([O-])[O-])[C@H](O)[C@@H]3O)c(Cl)c2)cc1.[Na+].[Na+] |
| 48 | > 3000 | > 80 | > 80 | > 80 | > 80 | > 80 | > 80 | > 80 | > 80 | > 80 | > 80 | – | N#Cc1ccc(-c2ccc(O[C@H]3O[C@H](COP(=O)([O-])[O-])[C@@H](O)[C@H](O)[C@@H]3O)c(Cl)c2)cc1.[Na+].[Na+] |
| 13 | > 3000 | > 80 | > 80 | > 80 | > 80 | > 80 | > 80 | > 80 | > 80 | > 80 | > 80 | – | N#Cc1ccc(-c2ccc(O[C@H]3O[C@H](CO)[C@@H](O)[C@H](O)[C@@H]3OP(=O)([O-])[O-])c(Cl)c2)cc1.[Na+].[Na+] |
| 12 | > 3000 | – | – | – | – | – | – | – | – | – | – | Cmax (Mus musculus [12]): 40700 ng/mL; AUC [14]: 103.9 µg·h/mL; Tmax (Mus musculus [19]): 54 min; Drug metabolism [6]: Dose-dependent effect | N#Cc1ccc(-c2ccc(O[C@H]3O[C@H](CO)[C@@H](O)[C@H](OP(=O)([O-])[O-])[C@@H]3O)c(Cl)c2)cc1.[Na+].[Na+] |
